Compound activity (PubChem BioAssay)
Many of the other results were omitted from the sample, so hits are more common in it than they were.
T cruzi HTS – inhibitors of intracellular Trypanosoma cruzi; intracellular Trypanosoma cruzi in host cells, plate reader; activity score (inhibition), % at 5.01 µM; 22,000 tested, 4.9% active; AID 651903; in the data active = activity score above about 55%;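 note: parasites and compound incubated about four days before reading; 0% = median of neutral control wells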
A1 apoptosis 2 – A1 inhibition read as caspase activation | MEF A1-2A-BIM cells, caspase-Glo luminescence, 3 h; percent of clofoctol response, DMSO zero | caspase activation, % (no concentration beside the values) | 24,000 tested, under 10 active; in the data active = caspase activation above about 5.9%
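Material: A1-2A-BIM-expressing MEF cells. Buffer or medium: RPMI-1640 plus 10% FBS. Incubation: cells settled overnight, compound exposure 3 h at 37 °C, 5% CO2. Signal: Caspase-Glo 3/7 luminescence, 1 h at room temperature.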
INS-1E ATP HTS – INS-1E beta cell protection from cytokine death; INS-1E cytokine-induced death, ATP luminescence, 48 h; normalised: neutral wells 0, positive control 100; protection from cytokine-induced ATP loss, % at 10 µM; 20,000 tested, 0.1% active; AID 488910;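 active = mean replicate protection from cytokine-induced ATP loss at least 50% and at least 75% of replicates each reaching 50%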
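Test system: INS-1E rat cells | Quantity: 8000 cells per well | Medium: Phenol-red-free RPMI with 5% fetal bovine serum | Reagent: Cytokine cocktail of IFN-γ, TNF-α and IL-1β | Doses: One compound concentration, pin transfer | Timing: 48 h co-treatment, 10 min post-lysis read | Technique: Luminescent ATP assay (CellTiter-Glo)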
Active calls of the source: *; nt = no result shown.

SMILES	T cruzi HTS	A1 apoptosis 2	INS-1E ATP HTS
C[C@H]1CN([C@@H](C)CO)C(=O)c2cccc(NC(=O)Nc3ccc(C(F)(F)F)cc3)c2O[C@@H]1CN(C)C(=O)Nc1ccc(F)cc1	3	0	8
C[C@@H]1CN([C@@H](C)CO)C(=O)Cc2cc(NS(=O)(=O)c3ccccc3)ccc2O[C@@H]1CN(C)S(=O)(=O)c1ccc(Cl)cc1	67*	0	-6
O=C(N/N=C/c1cc(Br)c(O)c(Br)c1)c1ccccn1	-13	nt	7
C[C@@H]1CN([C@H](C)CO)C(=O)Cc2cc(NC(=O)Nc3ccc(F)cc3)ccc2O[C@@H]1CN(C)CC1CC1	nt	0	nt
C[C@H](CO)N1C[C@H](C)[C@@H](CN(C)S(=O)(=O)c2ccccc2)Oc2ccc(NS(=O)(=O)c3ccc(Cl)cc3)cc2CC1=O	nt	0	nt
C[C@@H]1CN([C@@H](C)CO)C(=O)Cc2cc(NC(=O)CCC(F)(F)F)ccc2O[C@@H]1CN(C)Cc1ccc(C(=O)Nc2ccccc2N)cc1	68*	nt	-7
COc1ccc(S(=O)(=O)N(C)C[C@@H]2OCCCC[C@H](C)Oc3ccc(NC(=O)Nc4ccccc4)cc3C(=O)N([C@H](C)CO)C[C@@H]2C)cc1	nt	-1	nt
C[C@H]1CN([C@@H](C)CO)C(=O)c2cc(N(C)C)ccc2O[C@H]1CN(C)Cc1ccc(C(=O)O)cc1	1	nt	1
C[C@H](CO)N1C[C@H](C)[C@H](CN(C)Cc2ccc3c(c2)OCO3)Oc2c(NS(C)(=O)=O)cccc2C1=O	-5	0	2
O=C(CCCCC(=O)N/N=C/c1ccc([N+](=O)[O-])s1)NO	52	-1	1
C[C@@H]1CN([C@H](C)CO)C(=O)Cc2cc(NC(=O)Nc3cccc4ccccc34)ccc2O[C@H]1CN(C)CC1CCCCC1	68*	nt	1
O=C(CCCCCCC(=O)Nc1ccccc1O)N/N=C/c1ccc(O)c2ccccc12	-3	1	-1
Cc1noc(C)c1S(=O)(=O)Nc1ccc2c(c1)CC(=O)N([C@@H](C)CO)C[C@H](C)[C@H](CN(C)Cc1ccc(Oc3ccccc3)cc1)O2	26	0	-21
C[C@H]1CN([C@@H](C)CO)C(=O)c2cc(NC(=O)NC3CCCCC3)ccc2O[C@H]1CN(C)Cc1ccc(C(=O)O)cc1	4	1	-2
C[C@H](CO)N1C[C@H](C)[C@@H](CN(C)Cc2ccc(C(=O)Nc3ccccc3N)cc2)Oc2ccc(NC(=O)Nc3ccc(F)cc3)cc2CC1=O	nt	0	nt
C[C@@H]1CN([C@@H](C)CO)C(=O)Cc2cc(NC(=O)Nc3ccc(C(F)(F)F)cc3)ccc2O[C@@H]1CN(C)Cc1ccncc1	69*	1	-17
